Experimental data published in ChEMBL document CHEMBL2346503, “Synthesis and evaluation of novel (18)F-labeled spirocyclic piperidine derivatives as σ1 receptor ligands for positron emission tomography imaging” (J Med Chem, 2013).

What was measured:
[1] = Stability of the compound in mouse plasma at 37 degC up to 4 hrs; format: ADME, cell-free
Outline: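 The radiotracer (3.7 MBq in 100 μL water) was added to 1 mL of freshly prepared murine plasma and incubated at 37 °C for 4 h. Radiochemical purity was assayed by HPLC at 1, 2 and 4 h.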

[2] = Chemical stability of the compound at room temperature up to 4 hrs; format: physicochemical
Outline: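 Radiotracer (3.7 MBq in 100 μL water) was added to 1 mL of 80% ethanol or 0.9% NaCl and held at room temperature for 4 h. Radiochemical purity was checked by HPLC at 1, 2 and 4 h.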

[3] = Metabolic stability in ICR mouse liver at 18.5 MBq, iv after 30 mins by HPLC analysis; format: ADME, organism-based; conditions: read-out: Stability
Outline: (§1)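 Male ICR mice given radiotracer iv (18.5 MBq, 0.2 mL), killed at 30 min. Brain and liver were homogenized in ice-cold PBS (0.01 M, pH 7.4) and extracted with ice-cold MeCN. Supernatants were filtered, concentrated and analysed by radio-HPLC on a C18 column, acetonitrile/water with 0.1% TFA (45:55), 1 mL/min.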

Liver = assay: Metabolic stability in ICR mouse liver assessed as retention time at 18.5 MBq, iv by HPLC analysis; format: ADME, organism-based; conditions: in vivo; outline: as §1
Cerebellum [4] = assay: Biodistribution in Sprague-Dawley rat cerebellum at 23 MBq, iv after 60 mins by microPET imaging/CT study in presence of haloperidol; format: ADME, organism-based; conditions: in vivo, 1 h
Outline: (§2)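 Sprague-Dawley rats under isoflurane (1.5–2.5%) in oxygen received 23 MBq radiotracer (0.2 mL saline) via tail vein. Blocking animals were pre-injected with haloperidol (0.2 mL, 1 mg/kg) 5 min before the tracer. MicroPET emission was acquired for 30 min starting 60 min post-injection, followed by a 5 min CT scan; images were summed over 60–90 min.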

Rattus norvegicus [5] = assay: Biodistribution in Sprague-Dawley rat pontine reticular nucleus at 23 MBq, iv after 60 mins by microPET imaging/CT study in presence of haloperidol; format: ADME, organism-based; conditions: in vivo, 1 h; outline: as §2
Midbrain [6] = assay: Biodistribution in Sprague-Dawley rat midbrain at 23 MBq, iv after 60 mins by microPET imaging/CT study in presence of haloperidol; format: ADME, organism-based; conditions: in vivo, 1 h; outline: as §2
Rattus norvegicus [7] = assay: Biodistribution in Sprague-Dawley rat internal capsule at 23 MBq, iv after 60 mins by microPET imaging/CT study; format: ADME, organism-based; conditions: in vivo, 1 h; outline: as §2
Rattus norvegicus [8] = assay: Biodistribution in Sprague-Dawley rat olfactory bulb at 23 MBq, iv after 60 mins by microPET imaging/CT study; format: ADME, organism-based; conditions: in vivo, 1 h; outline: as §2
Cerebellum [9] = assay: Biodistribution in Sprague-Dawley rat cerebellum at 23 MBq, iv after 60 mins by microPET imaging/CT study; format: ADME, organism-based; conditions: in vivo, 1 h; outline: as §2
Cortex [10] = assay: Biodistribution in Sprague-Dawley rat cortex at 23 MBq, iv after 60 mins by microPET imaging/CT study; format: ADME, organism-based; conditions: in vivo, 1 h; outline: as §2
Rattus norvegicus [11] = assay: Biodistribution in Sprague-Dawley rat pontine reticular nucleus at 23 MBq, iv after 60 mins by microPET imaging/CT study; format: ADME, organism-based; conditions: in vivo, 1 h; outline: as §2
Thalamus = assay: Biodistribution in Sprague-Dawley rat thalamus at 23 MBq, iv after 60 mins by microPET imaging/CT study; format: ADME, organism-based; conditions: in vivo, 1 h; outline: as §2
Hypothalamus [12] = assay: Biodistribution in Sprague-Dawley rat hypothalamus at 23 MBq, iv after 60 mins by microPET imaging/CT study; format: ADME, organism-based; conditions: in vivo, 1 h; outline: as §2
Midbrain [13] = assay: Biodistribution in Sprague-Dawley rat midbrain at 23 MBq, iv after 60 mins by microPET imaging/CT study; format: ADME, organism-based; conditions: in vivo, 1 h; outline: as §2
Nucleic Acid [14] = assay: Ratio of drug uptake in Sprague-Dawley rat hippocampus to cerebellum at 12.2 MBq, iv after 60 mins by autoradiography; format: ADME, organism-based; conditions: in vivo, 1 h
Nucleic Acid [15] = assay: Ratio of drug uptake in Sprague-Dawley rat interior coliculus to cerebellum at 12.2 MBq, iv after 60 mins by autoradiography; format: ADME, organism-based; conditions: in vivo, 1 h
Nucleic Acid [16] = assay: Ratio of drug uptake in Sprague-Dawley rat thalamus to cerebellum at 12.2 MBq, iv after 60 mins by autoradiography; format: ADME, organism-based; conditions: in vivo, 1 h
Nucleic Acid [17] = assay: Ratio of drug uptake in Sprague-Dawley rat frontal cortex to cerebellum at 12.2 MBq, iv after 60 mins by autoradiography; format: ADME, organism-based; conditions: in vivo, 1 h
Nucleic Acid [18] = assay: Ratio of drug uptake in Sprague-Dawley rat temporal cortex auditory area to cerebellum at 12.2 MBq, iv after 60 mins by autoradiography; format: ADME, organism-based; conditions: in vivo, 1 h
[19] = Drug uptake in Sprague-Dawley rat vermian lobule at 12.2 MBq, iv after 60 mins by autoradiography; format: ADME, organism-based; conditions: in vivo, 1 h
Outline: (§3)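 [¹⁸F]-labelled tracer (0.2 mL, 12.2 MBq) given intravenously to conscious Sprague-Dawley rats (n = 3). Each rat was killed by cervical dislocation 60 min after injection. The brain was removed and frozen in liquid nitrogen, and 20 μm coronal sections were cut on a cryostat for ex vivo autoradiography of regional radioactivity.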

Hypothalamus [20] = assay: Drug uptake in Sprague-Dawley rat hypothalamus at 12.2 MBq, iv after 60 mins by autoradiography; format: ADME, organism-based; conditions: in vivo, 1 h; outline: as §3
Cortex [21] = assay: Drug uptake in Sprague-Dawley rat visual cortex at 12.2 MBq, iv after 60 mins by autoradiography; format: ADME, organism-based; conditions: in vivo, 1 h; outline: as §3
Brain [22] = assay: Biodistribution in ICR mouse brain assessed as reduction in radiotracer uptake at 370 kBq, iv after 60 minutes by gamma-counting analysis in presence of fluvoxamine; format: ADME, organism-based; conditions: in vivo, 1 h
Outline: (§4)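 Male ICR mice got saline or a blocker (haloperidol, (S)-(−)-raclopride, fluvoxamine or tamoxifen; 0.1 mL, 2.2 μmol/kg) via tail vein 5 min before 370 kBq tracer iv. Brain was γ-counted at 60 min and compared with saline controls by two-tailed Student's t test, p ≤ 0.05.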

Brain [23] = assay: Biodistribution in ICR mouse brain assessed as reduction in radiotracer uptake at 370 kBq, iv after 60 minutes by gamma-counting analysis in presence of (S)-(-)raclopride; format: ADME, organism-based; conditions: in vivo, 1 h; outline: as §4
Blood = assay: Biodistribution in ICR mouse blood assessed as radiotracer accumulation at 370 kBq, iv after 60 minutes by gamma-counting analysis in presence of SA4503; format: ADME, organism-based; conditions: in vivo, 1 h
Outline: (§5)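 Male ICR mice got saline or SA4503 (0.1 mL; 2, 5, 10 or 2.2 μmol/kg) via tail vein 5 min before 370 kBq tracer (0.1 mL) iv. They were decapitated at 60 min and tissues γ-counted. Percent change was taken against saline controls, with two-tailed Student's t test, p ≤ 0.05.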

Spleen = assay: Biodistribution in ICR mouse spleen assessed as reduction in radiotracer uptake at 370 kBq, iv after 60 minutes by gamma-counting analysis in presence of SA4503 relative to control; format: ADME, organism-based; set-up: scale not given: the % may be the effect or the level left; conditions: in vivo, 1 h
Outline: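 Male ICR mice were given saline or SA4503 (0.1 mL; 2, 5 or 10 μmol/kg) via tail vein 5 min before [18F]radiotracer (370 kBq, 0.1 mL, iv). Killed at 60 min. Organs were gamma-counted as % ID/g and reduction was computed versus saline controls. Two-tailed independent Student's t test, p ≤ 0.05.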

Kidney = assay: Biodistribution in ICR mouse kidney assessed as reduction in radiotracer uptake at 370 kBq, iv after 60 minutes by gamma-counting analysis in presence of SA4503 relative to control; format: ADME, organism-based; set-up: scale not given: the % may be the effect or the level left; conditions: in vivo, 1 h; outline: as §5
Heart = assay: Biodistribution in ICR mouse heart assessed as reduction in radiotracer uptake at 370 kBq, iv after 60 minutes by gamma-counting analysis in presence of SA4503 relative to control; format: ADME, organism-based; set-up: scale not given: the % may be the effect or the level left; conditions: in vivo, 1 h; outline: as §5

Which results are given for [18F]CCOc1ccc(CN2CCC3(CC2)OCc2ccccc23)cc1?
Stability [1]: Stable; Stability [2]: Stable; remaining at 0.5 h [3]: 40.3%; Retention_time (Liver): 7.72 min; Drug uptake (Cerebellum [4]): Active; Drug uptake (Rattus norvegicus [5]): Active; Drug uptake (Midbrain [6]): Active; Drug uptake (Rattus norvegicus [7]): Active; Drug uptake (Rattus norvegicus [8]): Active; Drug uptake (Cerebellum [9]): Active; Drug uptake (Cortex [10]): Active; Drug uptake (Rattus norvegicus [11]): Active; Drug uptake (Thalamus): Active; Drug uptake (Hypothalamus [12]): Active; Drug uptake (Midbrain [13]): Active; Ratio (Nucleic Acid [14]): 1.22; Ratio (Nucleic Acid [15]): 1.3; Ratio (Nucleic Acid [16]): 1.38; Ratio (Nucleic Acid [17]): 1.5; Ratio (Nucleic Acid [18]): 1.9; Drug uptake [19]: Active; Drug uptake (Hypothalamus [20]): Active; Drug uptake (Cortex [21]): Active; Drug uptake (Brain [22]): Active; Drug uptake (Brain [23]): Active; Drug uptake (Blood): Active; Activity (Spleen): 29%; Activity (Kidney): 57%; Activity (Heart): 60%
